Screening results from PubChem BioAssay.
Compounds with a hit are over-represented: about 2.2% of the library has one in this group of screens.
CHRM5 PAM = CHRM5 positive allosteric modulation. AID 624038. 360,000 tested, 0.3% active. activation, % at 3 µM. CHO-K1 hM5, Fluo-8 calcium, ACh EC20 PAM; 0% = ACh EC20, 100% = ACh EC100. P08912;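 active = activation above the run cutoff, the mean activation of all test compounds plus 3 SD, cut at about 18% in these data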
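System: CHO-K1 hM5 cells. Reagent: acetylcholine, EC20 level. Compound dosing: single dose, 3 µM nominal final test concentration. Timing: Post-acetylcholine fluorescence recording 140 s. Detection: Fluo-8 calcium fluorescence. Read-out: % activation, ACh-normalized. Benchmarks: ACh EC20 and EC100 wells. Repeats: singlicate, one well per test compound.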
CHRM1 antagonist = human CHRM1 antagonism. inhibition, % at 3 µM. 360,000 tested, 1.3% active. CHO-K1 hM1, Fluo-8 calcium fluorescence, ACh EC80 antagonist. P11229;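 active = percent inhibition above its own plate's cutoff, namely the mean of that plate's compound wells plus 3 SD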;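 note: peak over basal fluorescence ratio during 140 s after agonist addition; 0% = ACh EC80 plus DMSO and 100% = DMSO alone without agonist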
Target sequence (P11229 whole entry, looked up): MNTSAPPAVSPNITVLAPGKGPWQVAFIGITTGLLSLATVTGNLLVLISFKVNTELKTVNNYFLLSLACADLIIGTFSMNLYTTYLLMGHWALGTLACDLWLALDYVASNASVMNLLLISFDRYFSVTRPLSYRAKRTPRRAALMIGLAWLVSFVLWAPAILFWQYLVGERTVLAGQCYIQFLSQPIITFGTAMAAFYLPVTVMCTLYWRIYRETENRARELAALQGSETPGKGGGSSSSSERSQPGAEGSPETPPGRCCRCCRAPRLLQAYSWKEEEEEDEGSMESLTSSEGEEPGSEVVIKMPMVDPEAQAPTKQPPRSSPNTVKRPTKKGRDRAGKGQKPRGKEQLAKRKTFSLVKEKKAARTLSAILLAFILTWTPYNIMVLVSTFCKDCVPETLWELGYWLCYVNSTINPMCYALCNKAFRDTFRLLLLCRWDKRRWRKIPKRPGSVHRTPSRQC
CHRM1 agonist = activates human CHRM1 receptor | CHO-K1 hM1, Fluo-8 calcium fluorescence, agonist mode; 0% DMSO, 100% acetylcholine EC100 | activation, % at 3 µM | 360,000 tested, 0.33% active | AID 588814;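 active = activation above the run's mean compound activation plus 3 SD, cut at about 16% in these data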;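 note: peak over basal fluorescence ratio within a 140 s kinetic read after compound addition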
CHRM5 antagonist = blocks acetylcholine activation of human M5 receptor; CHO-hM5 cells, Fluo-8 calcium fluorescence, ACh EC80; inhibition, % at 3 µM; 360,000 tested, 0.59% active; P08912; AID 624040;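 active = inhibition above a per-plate cutoff, the mean of that plate's test compounds plus 3 SD, cut at about 27% in these data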;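 note: 0% = acetylcholine EC80 with DMSO and 100% = DMSO without agonist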
M1 PAM = potentiates human M1 receptor response to acetylcholine; P11229; CHO-K1 hM1, Fluo-8 calcium fluorescence, ACh EC20; 0% = ACh EC20, 100% = maximal ACh; activation, % at 3 µM; 360,000 tested, 0.088% active; AID 588819; in the data active = activation above about 19%, passing the limit was not always enough
CHRM5 agonist = CHRM5 agonism in calcium assay | activation, % at 3 µM | 360,000 tested, 0.19% active | CHO-K1 hM5 cells, Fluo-8 calcium fluorescence; 0% DMSO wells, 100% maximal acetylcholine response | P08912;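 active = activation above the run's mean over test compounds plus 3 SD, cut at about 23% in these data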;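 note: signal is peak over basal fluorescence ratio across the kinetic read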
Numbers without * were called inactive.

For Cn1c(SCc2ccccn2)nnc1-c1ccccc1 the results were CHRM5 PAM 1, CHRM1 antagonist -7, CHRM1 agonist -4, CHRM5 antagonist 6, M1 PAM 7 and CHRM5 agonist -8.
Screening CCCC(CCC)C(=O)OC1C[C@H]2CC[C@@H](C1)[N+]2(C)C (stereo partly specified) returned CHRM5 PAM -18, CHRM1 antagonist 98*, CHRM1 agonist -7, CHRM5 antagonist 98*, M1 PAM -26 and CHRM5 agonist -1.
Screening COc1ccc(NS(=O)(=O)c2ccc(O)c(NC(=O)c3cc4c(C)nn(-c5ccc(F)cc5)c4s3)c2)cc1 returned CHRM5 PAM -1, CHRM1 antagonist -1, CHRM1 agonist -3, CHRM5 antagonist 7, M1 PAM 2 and CHRM5 agonist -3.
For COc1ccc(Nc2sc(C(=O)c3ccc(Cl)cc3)c(N)c2C(=O)Nc2ccccc2OC)cc1 the results were CHRM5 PAM -3, CHRM1 antagonist 44*, CHRM1 agonist 39*, CHRM5 antagonist 22, M1 PAM -5 and CHRM5 agonist 39*.
CCCC(=O)Nc1ccc2nc(SCC(=O)Nc3ccc(N4CCOCC4)c(Cl)c3)sc2c1 was read as CHRM5 PAM -14, CHRM1 antagonist 29, CHRM1 agonist 0, CHRM5 antagonist 9, M1 PAM -6 and CHRM5 agonist 3.
`Cc1nc2ccc(S(=O)(=O)Nc3cccc(-c4nc5cccnc5s4)c3C)cc2s1` gave CHRM5 PAM -20, CHRM1 antagonist 39*, CHRM1 agonist 2, CHRM5 antagonist 17, M1 PAM -19 and CHRM5 agonist 11.
Screening c1ccc(OCCNc2nc(NCC3CC3)nc3ccsc23)cc1 returned CHRM5 PAM -12, CHRM1 antagonist 21, CHRM1 agonist -3, CHRM5 antagonist 13, M1 PAM -19 and CHRM5 agonist 2.
For CC1(c2ccc(OC(F)F)cc2)NC(=O)N(CC(=O)Nc2cccc(F)c2)C1=O (stereo unspecified) the results were CHRM5 PAM 1, CHRM1 antagonist 40*, CHRM1 agonist 45*, CHRM5 antagonist 25, M1 PAM -1 and CHRM5 agonist 45*.
`CC1CCN(c2nc(-c3ccccc3)cc(C(F)(F)F)n2)CC1` gave CHRM5 PAM 1, CHRM1 antagonist -11, CHRM1 agonist -1, CHRM5 antagonist -8, M1 PAM 7 and CHRM5 agonist 2.
Screening CC(O)(C#CCN1CCOCC1)c1ccccc1 (stereo unspecified) returned CHRM5 PAM 0, CHRM1 antagonist -10, CHRM1 agonist -1, CHRM5 antagonist 8, M1 PAM -5 and CHRM5 agonist -2.
Screening C=CCc1cc(Cl)ccc1OCCCNC(C)CC (stereo unspecified) returned CHRM5 PAM 3, CHRM1 antagonist 24*, CHRM1 agonist -7, CHRM5 antagonist 6, M1 PAM -22 and CHRM5 agonist -6.
For CN(C)C1=NC[C@H](Cc2ccccc2)N1CCCCc1ccccc1 the results were CHRM5 PAM 1, CHRM1 antagonist 34*, CHRM1 agonist -9, CHRM5 antagonist 7, M1 PAM -23 and CHRM5 agonist -10.
`CCc1ccc(-c2nc(CSCC(=O)N3CCN(c4ccccn4)CC3)c(C)o2)cc1` gave CHRM5 PAM -18, CHRM1 antagonist 14, CHRM1 agonist 0, CHRM5 antagonist 17, M1 PAM -10 and CHRM5 agonist 4.
Screening CCOc1ccc(CCNC(=O)c2ccc(NC3=NC4CS(=O)(=O)CC4S3)cc2)cc1 (stereo unspecified) returned CHRM5 PAM -3, CHRM1 antagonist -11, CHRM1 agonist -3, CHRM5 antagonist 12, M1 PAM 6 and CHRM5 agonist -2.
For Cc1nnc(N2CCCC(C(=O)NCc3ccc(OC(C)C)cc3)C2)c2nn(-c3ccccc3)c(C)c12 (stereo unspecified) the results were CHRM5 PAM 3, CHRM1 antagonist 41*, CHRM1 agonist -6, CHRM5 antagonist 6, M1 PAM -20 and CHRM5 agonist -10.
COc1ccccc1N(C(=O)CNC(=O)c1ccco1)C(C(=O)NC1CCCCC1)c1ccncc1 (stereo unspecified) was read as CHRM5 PAM -6, CHRM1 antagonist 8, CHRM1 agonist -3, CHRM5 antagonist 19, M1 PAM -4 and CHRM5 agonist -3.
